Measurements from ChEMBL document CHEMBL1132205, “Desazadesmethyldesferrithiocin analogues as orally effective iron chelators” (J Med Chem, 1999).

Tests used:
Rattus norvegicus [1] = assay: Efficiency of the chelator [(net iron excretion ) / (total iron binding capacity of chelator)] to induce iron clearance in rat at a peroral dose of 150 umol/kg.; type: functional
Procedure, shortened: (§1)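 Male Sprague–Dawley rats (~400 g) had bile-duct cannulation under ip pentobarbital. Chelator in 40% Cremophor RH-40/water was given at 150 µmol/kg, po or sc. Bile was collected at 3-h intervals for 24 h and urine every 24 h; iron was measured in both. Net iron = treated minus control excretion, divided by the theoretical 2:1 ligand–iron binding capacity, as a percent.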

Rattus norvegicus [2] = assay: Efficiency of the chelator [(net iron excretion ) / (total iron binding capacity of chelator)] to induce iron clearance in rat at a subcutaneous dose of 150 uMol/kg.; type: functional; procedure, shortened: as §1
Rattus norvegicus [3] = assay: Efficiency of the chelator [(net iron excretion ) / (total iron binding capacity of chelator)] to induce iron clearance in rat at a peroral dose of 150 uMol/kg.; type: functional; procedure, shortened: as §1
[4] = Octanol-water apparent distribution coefficient measured in TRIS buffer at a pH 7.4.; type: physicochemical
Procedure, shortened: (§2)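 Shake-flask octanol/50 mM TRIS buffer pH 7.4 at 24 °C, with 3–5 min mixing and 1–24 h settling. Phase concentrations were read by UV spectrometry. Values are distribution coefficients uncorrected for partial ionization of the acids.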

[5] = log P value measured in TRIS buffer at a pH 7.4.; type: physicochemical; procedure, shortened: as §2
Monkey [6] = assay: Efficiency of the chelator [(net iron excretion ) / (total iron binding capacity of chelator)] to induce iron clearance in monkey at a peroral dose of 150 uMol/kg.; type: functional, Cercopithecidae
Procedure, shortened: (§3)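 Capuchin (Cebus apella) monkeys were iron-loaded with 2–3 iron dextran iv infusions to about 500 mg Fe/kg, then rested at least 60 days. Chelator was given po in 40% Cremophor RH-40/water. Feces and urine were collected every 24 h, from 4 days pre-dose to 5 days post-dose, and iron was measured by flame AAS. Efficiency = (2-day post-dose iron − mean 4-day baseline) / theoretical output for a 2:1 ligand–iron complex, as a percent.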

Rattus norvegicus [7] = assay: Chronic toxicity in rats administered by gavage at a dose of 384 [uMol/kg/day] X 10 days, measured as number of deaths. Activity value is 0/5 (All histopathologies normal; well tolerated for 10-day test period); type: organism-based; conditions: in vivo, po, 240 h
Monkey [8] = assay: Efficiency of the chelator [(net iron excretion ) / (total iron binding capacity of chelator)] to induce iron clearance in monkey at a peroral dose of 75 umol/kg.
Monkey [9] = assay: Efficiency of the chelator [(net iron excretion ) / (total iron binding capacity of chelator)] to induce iron clearance in monkey at a peroral dose of 300 uMol/kg.; type: functional, Cercopithecidae; procedure, shortened: as §3
Rattus norvegicus [10] = assay: Chronic toxicity in 5 rats administered by gavage at a dose of 384 [uMol/kg/day] X 10 days, measured as number of deaths. Activity value is 0/5 (All histopathologies normal; well tolerated for 10-day test period); type: organism-based; conditions: in vivo, po, 240 h
Rattus norvegicus [11] = assay: Chronic toxicity in 5 rats administered by gavage at a dose of 384 [uMol/kg/day] X 10 days, measured as number of deaths. Activity value is 5/5.; type: organism-based; conditions: in vivo, po, 240 h
Rattus norvegicus [12] = assay: Chronic toxicity in 5 rats administered by gavage at a dose of 384 [uMol/kg/day] X 10 days, measured as number of deaths. Activity value is 5/5; type: organism-based; conditions: in vivo, po, 240 h

With `O=C(O)C1CN=C(c2ccccc2O)N1` (centres undefined) the Efficiency (Rattus norvegicus [1]) was under 0.5% and the Efficiency (Rattus norvegicus [2]) was under 0.5%.

`COc1cccc(C2=N[C@@H](C(=O)O)CS2)c1O` showed an Efficiency (Rattus norvegicus [1]) of 0.9% and an Efficiency (Rattus norvegicus [2]) of 0.5%.

`O=C(O)[C@H]1CSC(Cc2ccccc2O)=N1` showed an Efficiency (Rattus norvegicus [1]) of under 0.5% and an Efficiency (Rattus norvegicus [2]) of under 0.5%.

`O=C(O)C[C@H]1CSC(c2ccccc2O)=N1` gave an Efficiency (Rattus norvegicus [1]) of under 0.5%.

Work on `O=C(O)CC[C@H]1CSC(c2ccccc2O)=N1` yielded an Efficiency (Rattus norvegicus [1]) of under 0.5%.

With `O=C(O)c1ccc(C2=N[C@@H](C(=O)O)CS2)c(O)c1` the Efficiency (Rattus norvegicus [1]) was under 0.5% and the Efficiency (Rattus norvegicus [2]) was under 0.5%.

`O=C(O)[C@H]1CSC(c2cccc(O)c2O)=N1` gave an Efficiency (Rattus norvegicus [2]) of under 0.5% and an Efficiency (Rattus norvegicus [3]) of under 0.5%.

Compound `O=C(O)[C@H]1CSC(c2ccc(O)cc2O)=N1` has a K app [4] of 0.063, a logD [5] of -1.2 and an Efficiency (Monkey [6]) of 4.2%. The Efficiency (Rattus norvegicus [3]) was 2.4% and the No. of deaths (Rattus norvegicus [7]) was “well tolerated for 10-day test period”.

Compound `O=C(O)[C@@H]1CSC(c2nc3ccccc3cc2O)=N1` has an Efficiency (Rattus norvegicus [1]) of 12.3% and an Efficiency (Monkey [8]) of under 0.5%.

`O=C(O)[C@H]1CSC(c2ncccc2O)=N1` gave a K app [4] of 0.013, a logD [5] of -1.87 and an Efficiency (Monkey [9]) of 8%. The Efficiency (Monkey [6]) was 4.8%, the Efficiency (Rattus norvegicus [1]) was 2.4% and the No. of deaths (Rattus norvegicus [10]) was “well tolerated for 10-day test period”.

In the case of `O=C(O)[C@H]1CSC(c2nc3ccccc3cc2O)=N1`, the Efficiency (Monkey [6]) is reported as 3.5% and the Efficiency (Rattus norvegicus [1]) is reported as 5.9%.

For `O=C(O)[C@H]1CSC(c2ccccc2O)=N1`, the K app [4] was 0.12, the logD [5] was -0.93 and the Efficiency (Monkey [9]) was 12.4%. The Efficiency (Rattus norvegicus [1]) was 1.4% and the No. of deaths (Rattus norvegicus [11]) was “Number of deaths 5/5”.

With `Cc1ccc(O)c(C2=NC(C(=O)O)CC2)c1.Cl` (centres undefined) the Efficiency (Rattus norvegicus [1]) was under 0.5% and the Efficiency (Rattus norvegicus [2]) was under 0.5%.

`C[C@]1(C(=O)O)CSC(c2ncccc2O)=N1` [DESFERRITHIOCIN] gave a K app [4] of 0.017, a logD [5] of -1.77 and an Efficiency (Monkey [6]) of 16.1%. The Efficiency (Rattus norvegicus [1]) was 5.5% and the No. of deaths (Rattus norvegicus [12]) was “Number of deaths 5/5”.
